Hits are enriched below; roughly 1.8% of the tested compounds scored in any of these assays.
CHRM5 PAM = potentiates acetylcholine response at human M5 receptor. P08912. CHO-K1 hM5, Fluo-8 calcium, ACh EC20 PAM; 0% = ACh EC20, 100% = ACh EC100. activation, % at 3 µM. 0.3% of 360,000 active;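 active = activation above the run cutoff, the mean activation of all test compounds plus 3 SD, cut at about 18% in these data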
Target sequence (P08912 whole entry, looked up): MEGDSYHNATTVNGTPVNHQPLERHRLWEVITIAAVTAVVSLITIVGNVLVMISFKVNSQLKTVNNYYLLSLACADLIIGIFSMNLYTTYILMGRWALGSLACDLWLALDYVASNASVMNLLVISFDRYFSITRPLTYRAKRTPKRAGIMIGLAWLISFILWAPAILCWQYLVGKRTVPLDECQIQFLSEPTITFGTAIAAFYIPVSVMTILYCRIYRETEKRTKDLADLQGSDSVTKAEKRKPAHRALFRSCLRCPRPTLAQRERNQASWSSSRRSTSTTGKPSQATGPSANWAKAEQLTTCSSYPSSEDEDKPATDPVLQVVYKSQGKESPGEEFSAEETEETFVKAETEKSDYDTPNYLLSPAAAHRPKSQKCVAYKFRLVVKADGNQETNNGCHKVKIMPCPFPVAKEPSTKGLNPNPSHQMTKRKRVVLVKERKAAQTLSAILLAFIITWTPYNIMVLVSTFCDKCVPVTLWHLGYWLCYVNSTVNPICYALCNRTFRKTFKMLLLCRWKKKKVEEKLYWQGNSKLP
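system = human M5 receptor in CHO-K1 cells | compound = one concentration, 3 µM final (nominal) | schedule = Post-acetylcholine fluorescence recording 140 s | signal = Fluo-8 calcium dye fluorescence, kinetic read | benchmarks = low control EC20 acetylcholine (0%), high control EC100 acetylcholine (100%) | repeats = singlicate, one well per test compound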
M4 ag = CHRM4 agonism in calcium assay; P08173; CHO-K1 hM4/Gqi5, Fluo-8 calcium fluorescence; vehicle 0%, full acetylcholine response 100%; activation, % at 3 µM; 0.14% of 360,000 active; AID 624127;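 active = activation above the run mean over all test wells plus 3 SD, cut at about 32% in these data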;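 note: peak over basal fluorescence ratio per well then scaled between controls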
M5 ag = agonists of human muscarinic M5 receptor (CHRM5); CHO-K1 hM5 cells, Fluo-8 calcium fluorescence; 0% DMSO wells, 100% maximal acetylcholine response; 0.19% of 360,000 active; activation, % at 3 µM; P08912;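 active = activation above the run's mean over test compounds plus 3 SD, cut at about 23% in these data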;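 note: signal is peak over basal fluorescence ratio across the kinetic read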
M4 antag = blocks acetylcholine activation of human M4 receptor; 0.73% of 360,000 active; CHO-hM4 cells, ACh EC80, Fluo-8 calcium fluorescence; inhibition, % at 3 µM; P08173;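 active = inhibition above its plate's cutoff, the mean inhibition of sample wells plus 3 SD, cut at about 27% in these data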
M5 antag = antagonists of human muscarinic M5 receptor (CHRM5). inhibition, % at 3 µM. AID 624040. 0.59% of 360,000 active. CHO-hM5 cells, Fluo-8 calcium fluorescence, ACh EC80. P08912;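 active = inhibition above a per-plate cutoff, the mean of that plate's test compounds plus 3 SD, cut at about 27% in these data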
CHRM4 PAM = positive allosteric modulators of human muscarinic M4 receptor | CHO-K1 hM4/Gqi5, Fluo-8 calcium fluorescence, ACh EC20; 0% = ACh EC20, 100% = maximal ACh | AID 624126 | activation, % at 3 µM | 0.4% of 360,000 active;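 active = activation above its plate's cutoff, the mean activation of sample wells plus 3 SD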
Numbers stand for hits; n = inactive; + = active, no number.

SMILES	CHRM5 PAM	M4 ag	M5 ag	M4 antag	M5 antag	CHRM4 PAM
COc1cc(-c2coc3c(C(=O)NCc4ccc(C(F)(F)F)cc4)cccc23)ccc1O	n	n	n	n	n	n
Cc1cc(C)c(OCCCCN2CCNCC2)c(C)c1	n	n	n	29.6	n	n
COc1ccc(C(=O)NC(=S)NNC(=O)c2ccccc2C)cc1	n	122.6	59.3	n	27.6	n
N#CC(C#N)=C1C=C2C=C(N3CCCCCC3)CCC2CC1 (configuration not stated)	n	746	+	96	103	n
Cc1ccc(NC(=O)CCC(=O)NNC(=O)COc2ccc([N+](=O)[O-])cc2)cc1C	n	n	n	n	n	18
Cc1cc(/C=C2\C(=N)N3N=C(S(C)(=O)=O)SC3=NC2=O)c(C)n1Cc1ccccc1	n	n	n	n	n	n
Clc1ccccc1OCCNc1nc(NCC2CC2)nc2ccsc12	n	n	n	n	30	n
Cc1cccc(C)c1NC(=O)CS(=O)CC(=O)Nc1ccc(F)cc1F (configuration not stated)	n	n	n	n	n	n
CC1CCN(CC[C@H]2CCCN2S(=O)(=O)c2cccc(O)c2)CC1	n	n	n	51	n	n
Cc1ccc(N2C(=O)CS(=O)C(c3ccccc3)C2=O)cc1C (configuration not stated)	n	n	n	n	28	n
COc1ccc(N=Nc2ccc(O)c3ncccc23)cc1	n	n	n	n	n	n
COc1ccc(Cc2c(-c3cccc(Cl)c3)nc3ccc(Cl)cn23)c(C)c1	n	n	n	n	n	n
C/C=C\C(=O)Nc1cccc(C2=NOC3(C2)C[C@@H](C(N)=O)N(C(=O)c2ccc(Cl)cc2)C3)c1 (some centres not stated)	19	n	n	n	n	n
Cc1nc2nc(-c3ccccc3)cn2nc1C	n	n	n	n	n	18.4
O=c1c2ccccc2[nH]c(=S)n1CCN1CCN(Cc2ccccc2)CC1	n	n	n	n	n	n
CCCCCn1c(CNC(=O)CC)nc2ccccc21	n	n	43	n	n	n
O=C(NCc1ccncc1)[C@@H]1CCCN1C(=O)[C@@H]1CCCN1C(=O)c1cccc2ccccc12	n	n	n	n	n	n
O=C(Nc1c(-c2ccc(Cl)cc2)[nH][nH]c1=O)c1ccccc1Cl	n	n	n	n	n	n
O=C1N/C(=N\S(=O)(=O)Cc2ccccc2)S/C1=C/c1cc([N+](=O)[O-])ccc1O	n	50	89	n	40	n
O=S(=O)(Nc1nc2ccccc2nc1NCCO)c1cccc(Cl)c1	n	n	n	29	n	n
O=C(Nc1ccc2c(c1)CCO2)Nc1nnc([C@H]2C[C@H](O)[C@@H](CO)O2)s1	n	n	n	n	n	n
CCC[N+]1(CC#CC(O)(c2ccccc2)C2CCCCC2)CCCCC1 (configuration not stated)	n	n	n	97	99	n
Cn1cc(Cc2ccc(C(=O)NC34CC5CC(CC(C5)C3)C4)cn2)c2ccccc21	n	n	n	n	n	n
c1ccc(CC2CCN(c3ncnc4sccc34)CC2)cc1	n	n	n	n	38	n
c1ccc(-n2c3ccccc3c3ccccc32)cc1	19	n	n	n	n	n
SMILES	CHRM5 PAM	M4 ag	M5 ag	M4 antag	M5 antag	CHRM4 PAM
COc1ccc(CN2CCC(C(=O)c3cccc(Cl)c3)CC2)cc1	n	n	n	n	n	n
CC(CCc1ccc(O)cc1)NCCC(c1ccccc1)c1ccccc1 (configuration not stated)	n	33	n	32	n	n
CCOC(=O)c1ccc(NC(=S)N2CCC(O)CC2)cc1	n	n	n	n	n	n
CN(C)c1ccc(/C=C/c2nc3ccccc3c(=O)n2CCO)cc1	n	42	n	n	n	n
CN(C)c1cccc2c(S(=O)(=O)NC(=O)[C@H]3O[C@@H](n4cnc5c(N)ncnc54)[C@H](O)[C@@H]3O)cccc12	n	n	n	n	n	n
CCOc1ccc(C2C(C#N)=C(N)Oc3cc(C)n(Cc4ccco4)c(=O)c32)cc1OC (configuration not stated)	n	n	n	n	n	n
O=C(NCc1ccccc1)c1ccc(NC2=NC3CS(=O)(=O)CC3S2)cc1 (configuration not stated)	n	n	n	n	n	n
CCc1nc(SCc2ccc(Cl)cc2)n[nH]1	n	n	n	n	n	n
OC(Cc1ccccc1Br)c1ncc(-c2cccc(C(F)(F)F)c2)[nH]1 (configuration not stated)	n	n	n	n	n	n
O=C(CNC(=O)N1CC(=O)Nc2ccccc21)NCCc1cccc(F)c1	n	n	n	n	n	19
OCCOc1nnnn1-c1ccccc1	n	n	n	n	n	n
CCOC1=C2CN(S(=O)(=O)c3ccccc3)[C@H](c3ccccc3)C[C@H]2n2c(=O)n(-c3ccccc3)c(=O)n2C1	n	n	n	n	n	n
COc1ccc(NC(=O)CN(C)C(=O)c2cccc(S(=O)(=O)N3CCN(c4ccc(F)cc4)CC3)c2)cc1	n	n	n	n	30	n
Cc1cc(NC(=O)COc2ccc(F)c(Cl)c2)no1	n	n	n	n	n	19
Nc1nc(N)c(Br)c(Nc2ccc(Cl)c(Cl)c2)n1	29.3	n	25.3	n	n	n
CCCn1c(NC(=O)CN2C(=O)NC3(CCCCC3)C2=O)nc2ccccc21	n	n	n	n	n	n
COC(=O)c1ccc2c(c1)C(C)(C)C(/C=C/c1ccc(OC)c(OC)c1OC)=[N+]2C	n	n	n	32	n	n
CCC1(c2ccc(F)cc2)NC(=O)N(CC(=O)c2cc(C)n(C3CC3)c2C)C1=O (configuration not stated)	n	n	25	n	n	n
Cc1ccccc1N1Cc2ccccc2C1=O	n	n	n	n	n	n
CCC(CC)N1CCN(S(=O)(=O)c2ccc(OC)cc2)CC1	21	n	n	n	n	n
COc1ccc(C(O)c2nc(-c3ccc(N(C)C)cc3)cs2)cc1 (configuration not stated)	n	38.3	n	n	n	n
COc1ccccc1C(=O)Nc1ccc2c(c1)nc(CN1CCN(C(C)=O)CC1)n2C	n	n	n	27.2	n	n
CC(=O)Nc1cccc(NC(=O)CSc2ncc(-c3ccc(Cl)cc3)n2Cc2ccco2)c1	n	n	n	29	n	n
